Results reported in ChEMBL document CHEMBL5724801, “EUbOPEN Chemogenomics Library - Multiplex” (2024).
Several values for one entry are separate records, joined by “and”; a condition that tells them apart may be missing. Equal entries are not always repeated.

Experiments:
U2OS = assay: Multiplex assay against U2OS; format: toxicity, cell-based; settings: human
In short: (§1)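 Per cents of healthy-nucleus cells form the tubulin, mitochondrial-mass and membrane-permeability phenotype values. Live cells were stained at seeding with Hoechst33342, BioTracker Green Microtubule Cytoskeleton Dye, MitoTracker Red and Annexin V Alexa Fluor 680. After compound addition they were imaged on a CQ1 microscope at 37°C and 5% CO2, and CellPathfinder machine-learning gating split them into Hoechst high-intensity objects or normal cells, normal cells into healthy, pyknosed or fragmented nuclei, and pyknosed cells into mitotic or apoptotic.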

HEK-293T = assay: Multiplex assay against HEK293T; format: toxicity, cell-based; settings: human; in short: as §1
[1] = 12 h, 1 µM, compound concentration 1 uM
[2] = 12 h, 10 µM, compound concentration 10 uM
[3] = 24 h, 1 µM, compound concentration 1 uM
[4] = 24 h, 10 µM, compound concentration 10 uM
[5] = 48 h, 1 µM, compound concentration 1 uM
[6] = 48 h, 10 µM, compound concentration 10 uM

**Q.** Which results are given for COc1cc(C(=O)N(CCCc2ccccc2)Cc2ccc(CC(=O)O)cc2)cc(OC)c1C?
**A.** Population Apoptotic (%) (U2OS; [1]): 95% and 70%; Population Fragmented Nuclei (%) (U2OS; [1]): 29% and 23%; Population Healthy Nuclei (%) (U2OS; [1]): 60% and 65%; Population Hoechst High Intensity Objects (%) (U2OS; [1]): 4%; Population Membrane Permeable-Phenotype (%) (U2OS; [1]): 7% and 8%; Population Mitochondria Different-Phenotype (%) (U2OS; [1]): 4% and 1%; Population Normal (%) (U2OS; [1]): 95%; Population Pyknosed Nuclei (%) (U2OS; [1]): 10% and 11%; Population Tubulin-Different-Phenotype (%) (U2OS; [1]): 4% and 1%; Total Cell Count (U2OS; [1]): 228 and 93; Population Apoptotic (%) (U2OS; [2]): 82% and 100%; Population Fragmented Nuclei (%) (U2OS; [2]): 22% and 15%; Population Healthy Nuclei (%) (U2OS; [2]): 71% and 79%; Population Hoechst High Intensity Objects (%) (U2OS; [2]): 0% and 1%; Population Membrane Permeable-Phenotype (%) (U2OS; [2]): 5% and 2%; Population Mitochondria Different-Phenotype (%) (U2OS; [2]): 0% and 3%; Population Mitotic Cells (%) (U2OS; [2]): 17% and 0%; Population Normal (%) (U2OS; [2]): 99% and 98%; Population Pyknosed Nuclei (%) (U2OS; [2]): 6% and 4%; Population Tubulin-Different-Phenotype (%) (U2OS; [2]): 2% and 4%; Total Cell Count (U2OS; [2]): 262 and 171; Population Apoptotic (%) (U2OS; [3]): 84% and 73%; Population Fragmented Nuclei (%) (U2OS; [3]): 29% and 22%; Population Healthy Nuclei (%) (U2OS; [3]): 61% and 64%; Population Hoechst High Intensity Objects (%) (U2OS; [3]): 2% and 4%; Population Membrane Permeable-Phenotype (%) (U2OS; [3]): 7% and 2%; Population Mitochondria Different-Phenotype (%) (U2OS; [3]): 6% and 2%; Population Mitotic Cells (%) (U2OS; [3]): 15% and 26%; Population Normal (%) (U2OS; [3]): 97% and 95%; Population Pyknosed Nuclei (%) (U2OS; [3]): 9% and 13%; Population Tubulin-Different-Phenotype (%) (U2OS; [3]): 4% and 0%; Total Cell Count (U2OS; [3]): 288 and 120; Population Apoptotic (%) (U2OS; [4]): 94% and 84%; Population Fragmented Nuclei (%) (U2OS; [4]): 18% and 12%; Population Healthy Nuclei (%) (U2OS; [4]): 76% and 80%; Population Hoechst High Intensity Objects (%) (U2OS; [4]): 0% and 2%; Population Membrane Permeable-Phenotype (%) (U2OS; [4]): 7%; Population Mitochondria Different-Phenotype (%) (U2OS; [4]): 2% and 5%; Population Mitotic Cells (%) (U2OS; [4]): 5% and 15%; Population Normal (%) (U2OS; [4]): 99% and 97%; Population Pyknosed Nuclei (%) (U2OS; [4]): 5% and 6%; Population Tubulin-Different-Phenotype (%) (U2OS; [4]): 3% and 5%; Total Cell Count (U2OS; [4]): 318 and 192; Population Apoptotic (%) (U2OS; [5]): 86% and 78%; Population Fragmented Nuclei (%) (U2OS; [5]): 23% and 22%; Population Healthy Nuclei (%) (U2OS; [5]): 69% and 64%; Population Hoechst High Intensity Objects (%) (U2OS; [5]): 3% and 6%; Population Membrane Permeable-Phenotype (%) (U2OS; [5]): 5% and 7%; Population Mitochondria Different-Phenotype (%) (U2OS; [5]): 2% and 5%; Population Mitotic Cells (%) (U2OS; [5]): 13% and 21%; Population Normal (%) (U2OS; [5]): 96% and 93%; Population Pyknosed Nuclei (%) (U2OS; [5]): 7% and 12%; Population Tubulin-Different-Phenotype (%) (U2OS; [5]): 4% and 6%; Total Cell Count (U2OS; [5]): 408 and 159; Population Apoptotic (%) (U2OS; [6]): 93% and 94%; Population Fragmented Nuclei (%) (U2OS; [6]): 18% and 15%; Population Healthy Nuclei (%) (U2OS; [6]): 75% and 71%; Population Hoechst High Intensity Objects (%) (U2OS; [6]): 1% and 3%; Population Membrane Permeable-Phenotype (%) (U2OS; [6]): 4% and 8%; Population Mitochondria Different-Phenotype (%) (U2OS; [6]): 2% and 1%; Population Mitotic Cells (%) (U2OS; [6]): 6% and 5%; Population Normal (%) (U2OS; [6]): 98% and 96%; Population Pyknosed Nuclei (%) (U2OS; [6]): 6% and 13%; Population Tubulin-Different-Phenotype (%) (U2OS; [6]): 2% and 4%; Total Cell Count (U2OS; [6]): 504 and 280; Population Apoptotic (%) (HEK-293T; [1]): 45% and 44%; Population Fragmented Nuclei (%) (HEK-293T; [1]): 7% and 6%; Population Healthy Nuclei (%) (HEK-293T; [1]): 82% and 84%; Population Hoechst High Intensity Objects (%) (HEK-293T; [1]): 5% and 4%; Population Membrane Permeable-Phenotype (%) (HEK-293T; [1]): 0%; Population Mitochondria Different-Phenotype (%) (HEK-293T; [1]): 47% and 50%; Population Mitotic Cells (%) (HEK-293T; [1]): 55%; Population Normal (%) (HEK-293T; [1]): 94% and 95%; Population Pyknosed Nuclei (%) (HEK-293T; [1]): 10% and 9%; Population Tubulin-Different-Phenotype (%) (HEK-293T; [1]): 31% and 19%; Total Cell Count (HEK-293T; [1]): 395 and 410; Population Apoptotic (%) (HEK-293T; [2]): 30% and 47%; Population Fragmented Nuclei (%) (HEK-293T; [2]): 6% and 4%; Population Healthy Nuclei (%) (HEK-293T; [2]): 77% and 82%; Population Hoechst High Intensity Objects (%) (HEK-293T; [2]): 8% and 6%; Population Membrane Permeable-Phenotype (%) (HEK-293T; [2]): 1% and 0%; Population Mitochondria Different-Phenotype (%) (HEK-293T; [2]): 46% and 67%; Population Mitotic Cells (%) (HEK-293T; [2]): 70% and 52%; Population Normal (%) (HEK-293T; [2]): 91% and 93%; Population Pyknosed Nuclei (%) (HEK-293T; [2]): 15% and 13%; Population Tubulin-Different-Phenotype (%) (HEK-293T; [2]): 52% and 44%; Total Cell Count (HEK-293T; [2]): 431 and 438; Population Apoptotic (%) (HEK-293T; [3]): 32% and 48%; Population Fragmented Nuclei (%) (HEK-293T; [3]): 7%; Population Healthy Nuclei (%) (HEK-293T; [3]): 78% and 82%; Population Hoechst High Intensity Objects (%) (HEK-293T; [3]): 5% and 3%; Population Membrane Permeable-Phenotype (%) (HEK-293T; [3]): 0%; Population Mitochondria Different-Phenotype (%) (HEK-293T; [3]): 27% and 26%; Population Mitotic Cells (%) (HEK-293T; [3]): 67% and 51%; Population Normal (%) (HEK-293T; [3]): 94% and 96%; Population Pyknosed Nuclei (%) (HEK-293T; [3]): 14% and 9%; Population Tubulin-Different-Phenotype (%) (HEK-293T; [3]): 15% and 10%
